In ChEMBL document CHEMBL3853307, “Anti-inflammatory Effect of Methyl Gallate on Experimental Arthritis: Inhibition of Neutrophil Recruitment, Production of Inflammatory Mediators, and Activation of Macrophages” (J Nat Prod, 2016):
The source made the active and inactive calls. No cut-off for these calls is given here.

Key:
[1] = test system: J774.A1; assay: Antiinflammatory activity in mouse J774A.1 cells assessed as inhibition of zymosan and IFNgamma-induced nitric oxide production at 10 uM preincubated for 1 hr followed by zymosan and IFNgamma addition measured after 24 hrs by colorimetric Griess test; assay type: functional, cell-based
Summary of the method: (§1)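 J774A.1 macrophages (1 × 10^5/well, RPMI/10% FBS) adhered 24 h, preincubated 1 h with compound (0.1−10 μM) or dexamethasone (1 μM), then stimulated with zymosan (10 μg per 10^5 cells) and/or IFN-γ (25 U/mL) for 24 h. Supernatant IL-6 by sandwich ELISA; nitrite by Griess reaction at 540 nm. Quadruplicate wells, two experiments.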

[2] = Cytotoxicity against C57BL/6 mouse neutrophils assessed as cell viability at 100 uM after 2 hrs by lactate dehydrogenase assay relative to control; assay type: toxicity, Neutrophil; conditions: read-out: Activity
Summary of the method: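 Bone-marrow neutrophils from C57BL/6 mice, Percoll-purified (65%/72% interface, ~85-90% purity), plated at 1 × 10^5 cells/well; fresh medium with or without Tween 20 (3%) or compound (0.01−100 μM), quadruplicate; 2 h incubation. LDH released into supernatant measured, 20−30 min at room temperature, stopped with 1 N HCl; absorbance 490 nm minus 690 nm background.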

[3] = test system: J774.A1; assay: Antiinflammatory activity in mouse J774A.1 cells assessed as inhibition of zymosan and IFNgamma-induced iNOS expression at 1 to 10 uM preincubated for 1 hr followed by zymosan and IFNgamma addition measured after 24 hrs by Western blot analysis; assay type: functional, cell-based
Summary of the method: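 J774A.1 cells in six-well plates pretreated 1 h (0.1−10 μM) before zymosan (10 μg per 10^5 cells) and/or IFN-γ (25 U/mL) for 24 h. Lysates (Tris/NaCl/MgCl2/0.5% NP40 with protease inhibitors); 30 μg protein run on 7.5% SDS-PAGE, transferred to PVDF, probed for COX-2, iNOS and α-tubulin.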

[4] = test system: Neutrophil; assay: Antiinflammatory activity in C57BL/6 mouse neutrophils assessed as inhibition of CXCL1/KC-induced neutrophil chemotaxis at 0.1 to 1 uM preincubated for 1 hr followed by CXCL1/KC-induction measured after 1 hr by Wright-Giemsa staining-based light microscopic method; assay type: functional, cell-based
Summary of the method: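 Bone marrow neutrophils from C57BL/6 femurs, purified on a 65%/72% Percoll gradient (~85−90% purity). 10^5 cells preincubated 1 h with compound or medium, then placed in a 48-well Boyden chamber over CXCL-1/KC (250 nM) across a 5 μm polycarbonate filter, 60 min at 37 °C, 5% CO2. Filter Wright-Giemsa stained; migrated cells counted in 15 fields; quadruplicate wells.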

[5] = test system: Mus musculus; assay: Antiinflammatory activity in C57BL/6 mouse assessed as inhibition of zymosan-induced total leukocyte accumulation in articular cavity at 7 mg/kg, po administered 1 hr prior to zymosan challenge measured at 24 hrs; assay type: functional, organism-based
Summary of the method: (§2)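 Male C57BL/6 mice, fasted overnight, dosed orally (vehicle saline/water, 200 μL) or i.p. 1 h before zymosan (500 μg in 25 μL saline, i.a., left knee). Knee swelling measured as change in transverse diameter from basal by digital caliper (mm). Synovial washes (PBS/EDTA) counted on a particle counter; differentials from May-Grünwald-Giemsa cytospins, cells ×10^5/cavity. Sampled at 6 and/or 24 h; seven mice/group.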

[6] = test system: Mus musculus; assay: Antiinflammatory activity in C57BL/6 mouse assessed as inhibition of zymosan-induced mononuclear cells recruitment in synovial cavity at 0.7 to 70 mg/kg, po administered 1 hr prior to zymosan challenge measured after 6 to 24 hrs by Grunwald-Giemsa-stained cytospin smear; assay type: functional, organism-based
[7] = Cytotoxicity against mouse J774A.1 cells assessed as cell viability at 0.01 to 100 uM after 20 hrs by Alamar Blue assay relative to control; assay type: toxicity, J774.A1; conditions: read-out: Activity
Summary of the method: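 J774A.1 cells at 2.5 × 10^5 cells/well, 24 h pre-incubation at 37 °C, 5% CO2; fresh medium with or without Tween 20 (3%) or compound (0.01−100 μM), quadruplicate; 20 h incubation, then Alamar Blue added for 4 h; fluorescence read at ex 555/em 585 nm.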

[8] = test system: J774.A1; assay: Antiinflammatory activity in mouse J774A.1 cells assessed as inhibition of zymosan and IFNgamma-induced IL6 production in cell-free supernatant at 0.1 to 10 uM preincubated for 1 hr followed by zymosan and IFNgamma addition measured after 24 hrs by sandwich ELISA; assay type: functional, cell-based; summary of the method: as §1
[9] = test system: Mus musculus; assay: Antiinflammatory activity in C57BL/6 mouse assessed as inhibition of zymosan-induced knee joint edema formation at 7 mg/kg, po administered 1 hr prior to zymosan challenge measured at 6 hrs relative to control; assay type: functional; conditions: C57BL/6, Knee joint; summary of the method: as §2
[10] = test system: Mus musculus; assay: Antiinflammatory activity in C57BL/6 mouse assessed as inhibition of zymosan-induced infiltration of inflammatory cells into synovial tissue at 7 mg/kg, po administered 1 hr prior to zymosan challenge measured at 6 to 24 hrs by hematoxylin and eosin staining-based optical microscopy; assay type: functional, organism-based
Summary of the method: (§3)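 Mice dosed orally or i.p. 1 h before i.a. zymosan (500 μg/cavity) or saline. Whole knees taken at 6 and 24 h from six mice, fixed in 10% formalin 48 h, decalcified in 10% EDTA/PBS 1−2 weeks, paraffin-embedded. 5 μm sections H&E-stained and examined by light microscopy. Parameter scores summed into an arthritis index; means ± SEM, two experiments.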

[11] = test system: Mus musculus; assay: Antiinflammatory activity in C57BL/6 mouse assessed as inhibition of zymosan-induced LTB4 production in cell-free supernatant of knee joint synovial washes at 7 mg/kg, po administered 1 hr prior to zymosan challenge measured at 6 to 24 hrs by immunosorbent assay; assay type: functional, organism-based
Summary of the method: (§4)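 Male C57BL/6 mice (18−22 g), fasted overnight, dosed orally (in filtered water, 200 μL) or i.p. 1 h before i.a. zymosan (500 μg in 25 μL saline) into left knee; contralateral knee got vehicle. Synovial cavity washed twice with 150 μL PBS/10 mM EDTA at 6 and 24 h; washes spun 400g 10 min, 4 °C. Cytokines measured by sandwich ELISA, LTB4/PGE2 by EIA (pg/mL); six mice/group, two experiments.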

[12] = test system: Mus musculus; assay: Antiinflammatory activity in C57BL/6 mouse assessed as inhibition of zymosan-induced IL6 production in cell-free supernatant of knee joint synovial washes at 7 mg/kg, po administered 1 hr prior to zymosan challenge measured at 6 to 24 hrs by sandwich ELISA method; assay type: functional, organism-based; summary of the method: as §4
[13] = test system: Mus musculus; assay: Antiinflammatory activity in C57BL/6 mouse assessed as inhibition of zymosan-induced arthritis score at 7 mg/kg, po administered 1 hr prior to zymosan challenge measured at 6 to 24 hrs by hematoxylin and eosin staining-based optical microscopy; assay type: functional, organism-based; summary of the method: as §3
[14] = test system: Mus musculus; assay: Antiinflammatory activity in C57BL/6 mouse assessed as inhibition of zymosan-induced IL-1beta production in cell-free supernatant of knee joint synovial washes at 7 mg/kg, po administered 1 hr prior to zymosan challenge measured at 6 to 24 hrs by sandwich ELISA method; assay type: functional, organism-based; summary of the method: as §4
[15] = test system: Mus musculus; assay: Antiinflammatory activity in C57BL/6 mouse assessed as inhibition of zymosan-induced TNFalpha production in cell-free supernatant of knee joint synovial washes at 7 mg/kg, po administered 1 hr prior to zymosan challenge measured at 6 to 24 hrs by sandwich ELISA method; assay type: functional, organism-based; summary of the method: as §4

SMILES: COC(=O)c1cc(O)c(O)c(O)c1 [GALLIC ACID METHYL ESTER]
- inhibition [1]: Active
- viability at 2 h, 100 µM [2]: ≥ 92%
- inhibition [3]: Active
- inhibition [4]: Active
- inhibition [5]: Active
- inhibition [6]: Active
- viability at 20 h, up to 100 µM [7]: ≥ 95%
- inhibition [8]: Active
- inhibition in vivo at 7 mg/kg [9]: 24%
- inhibition [10]: Active
- inhibition [11]: Active
- inhibition [12]: Active
- inhibition [13]: Active
- inhibition [14]: Active
- inhibition [15]: Active
